Reference: ChEMBL document CHEMBL1142894, “Preparation of 5-aryl-3-alkylthio-l,2,4-triazoles and corresponding sulfones with antiinflammatory-analgesic activity” (Bioorg Med Chem, 2007)
The source made the active and inactive calls. The rule behind the calls is not given here.

Key:
Mus musculus [1] = experiment: Inhibition of carrageenan-induced paw edema in Swiss albino mouse at 50 mg/kg, po after 270 mins relative to control; type: functional; conditions: 4.5 h
Outline: (§1)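 Mice, n = 6 per group. Test agent given orally as a suspension in 0.5% sodium CMC in distilled water; controls received vehicle only. Afterwards, 0.5 mg/25 ll carrageenan in saline (154 mM NaCl) injected subplantar into the right hind paw, saline into the left. Right-minus-left footpad thickness measured by dial gauge caliper every 90 min for 6 h. Inhibition is relative to vehicle-control group means.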

Mus musculus [2] = experiment: Inhibition of carrageenan-induced paw edema in Swiss albino mouse at 50 mg/kg, po after 360 mins relative to control; type: functional; conditions: 6 h; outline: as §1
Mus musculus [3] = experiment: Antiinflammatory activity against carrageenan-induced paw edema in Swiss albino mouse assessed as swelling thickness at 25 mg/kg, po after 180 mins; type: functional
Outline: (§2)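 Oral dosing in 0.5% CMC; vehicle to controls. Then carrageenan (0.5 mg/25 ll, freshly suspended in 154 mM saline) injected into the right hind paw subplantar tissue; saline into the left paw. Right-left footpad thickness difference measured by dial gauge calliper every 90 min over 6 h. Inhibition % is relative to vehicle control. n = 6; mean ± SEM.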

Mus musculus [4] = experiment: Analgesic activity against p-benzoquinone-induced abdominal constriction in Swiss albino mouse assessed as number of writhings at 50 mg/kg, po; type: functional, Abdomen
Outline: (§3)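 Test samples given orally in 0.5% CMC; vehicle to controls. 60 min later, 2.5% (v/v) p-benzoquinone in distilled water, 0.1 ml/10 g, given i.p. Mice housed singly; writhes counted for 15 min starting 5 min after injection. Activity is % change from vehicle controls. n = 6; mean ± SEM.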

Mus musculus [5] = experiment: Inhibition of carrageenan-induced paw edema in Swiss albino mouse at 200 mg/kg, po after 180 mins relative to control; type: functional; conditions: 3 h; outline: as §2
Mus musculus [6] = experiment: Antiinflammatory activity against carrageenan-induced paw edema in Swiss albino mouse assessed as swelling thickness at 25 mg/kg, po after 90 mins; type: functional; outline: as §2
Mus musculus [7] = experiment: Acute toxicity in Swiss albino mouse assessed as lethal effect at 200 mg/kg/day, po after 72 hrs; type: organism-based; set-up: route oral; conditions: in vivo
Outline: (§4)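 Oral single dose suspended in 0.5% carboxymethylcellulose, given after a 24 h fast; food and water returned 1 h after dosing. Vehicle-only controls. Mice observed at 1 h, then once daily for 72 h, for toxic signs and mortality.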

Mus musculus [8] = experiment: Inhibition of carrageenan-induced paw edema in Swiss albino mouse at 25 mg/kg, po after 270 mins relative to control; type: functional; conditions: 4.5 h; outline: as §2
Mus musculus [9] = experiment: Acute toxicity in Swiss albino mouse assessed as lethal effect at 100 mg/kg/day, po after 72 hrs; type: organism-based; set-up: route oral; conditions: in vivo; outline: as §4
Mus musculus [10] = experiment: Inhibition of carrageenan-induced paw edema in Swiss albino mouse at 200 mg/kg, po after 360 mins relative to control; type: functional; conditions: 6 h; outline: as §2
Mus musculus [11] = experiment: Inhibition of carrageenan-induced paw edema in Swiss albino mouse at 25 mg/kg, po after 360 mins relative to control; type: functional; conditions: 6 h; outline: as §2
Mus musculus [12] = experiment: Inhibition of carrageenan-induced paw edema in Swiss albino mouse at 50 mg/kg, po after 90 mins relative to control; type: functional; conditions: 1.5 h; outline: as §1
Mus musculus [13] = experiment: Inhibition of carrageenan-induced paw edema in Swiss albino mouse at 200 mg/kg, po after 270 mins relative to control; type: functional; conditions: 4.5 h; outline: as §2
Mus musculus [14] = experiment: Analgesic activity against p-benzoquinone-induced abdominal constriction in Swiss albino mouse assessed as number of writhings at 25 mg/kg, po; type: functional, Abdomen; outline: as §3
Mus musculus [15] = experiment: Antiinflammatory activity against carrageenan-induced paw edema in Swiss albino mouse assessed as swelling thickness at 50 mg/kg, po after 270 mins; type: functional; outline: as §2
Mus musculus [16] = experiment: Analgesic activity against p-benzoquinone-induced abdominal constriction in Swiss albino mouse assessed as number of writhings at 200 mg/kg, po; type: functional, Abdomen; outline: as §3
Mus musculus [17] = experiment: Inhibition of p-benzoquinone-induced writhing in Swiss albino mouse at 100 mg/kg, po relative to control; type: functional
Outline: (§5)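 Mice, n = 6 per group, dosed orally with a suspension in 0.5% sodium CMC. 60 min later, 0.1 ml/10 g of 2.5% […] p-benzoquinone in distilled water given ip. Abdominal writhes counted per animal for 15 min, starting 5 min after injection. Expressed as % change in mean writhing count versus vehicle controls.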

Mus musculus [18] = experiment: Antiinflammatory activity against carrageenan-induced paw edema in Swiss albino mouse assessed as swelling thickness at 100 mg/kg, po after 90 mins; type: functional; outline: as §2
Mus musculus [19] = experiment: Acute toxicity in Swiss albino mouse assessed as lethal effect at 50 mg/kg/day, po after 72 hrs; type: organism-based; set-up: route oral; conditions: in vivo; outline: as §4
Mus musculus [20] = experiment: Inhibition of p-benzoquinone-induced writhing in Swiss albino mouse at 200 mg/kg, po relative to control; type: functional; outline: as §5
Mus musculus [21] = experiment: Inhibition of carrageenan-induced paw edema in Swiss albino mouse at 100 mg/kg, po after 180 mins relative to control; type: functional; conditions: 3 h; outline: as §2
Mus musculus [22] = experiment: Antiinflammatory activity against carrageenan-induced paw edema in Swiss albino mouse assessed as swelling thickness at 50 mg/kg, po after 90 mins; type: functional; outline: as §2
Mus musculus [23] = experiment: Antiinflammatory activity against carrageenan-induced paw edema in Swiss albino mouse assessed as swelling thickness at 200 mg/kg, po after 90 mins; type: functional; outline: as §2
Mus musculus [24] = experiment: Gastric-ulcerogenic effect in Swiss albino mouse assessed as lesions at 25 mg/kg, po; type: functional, organism-based; set-up: dose 25 mg/kg
Outline: (§6)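 Mice killed under deep ether anesthesia 3 h after the writhing test; the oral dose in 0.5% CMC was the one used in that test. Stomachs removed, opened along the great curvature and examined under a dissecting microscope for lesions or bleeding. Reported as ratio of ulceration; n = 6.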

Mus musculus [25] = experiment: Antiinflammatory activity against carrageenan-induced paw edema in Swiss albino mouse assessed as swelling thickness at 200 mg/kg, po after 270 mins; type: functional; outline: as §2
Mus musculus [26] = experiment: Antiinflammatory activity against carrageenan-induced paw edema in Swiss albino mouse assessed as swelling thickness at 50 mg/kg, po after 180 mins; type: functional; outline: as §2
Mus musculus [27] = experiment: Inhibition of carrageenan-induced paw edema in Swiss albino mouse at 100 mg/kg, po after 270 mins relative to control; type: functional; conditions: 4.5 h; outline: as §2
Mus musculus [28] = experiment: Inhibition of carrageenan-induced paw edema in Swiss albino mouse at 25 mg/kg, po after 180 mins relative to control; type: functional; conditions: 3 h; outline: as §2
Mus musculus [29] = experiment: Inhibition of carrageenan-induced paw edema in Swiss albino mouse at 200 mg/kg, po after 90 mins relative to control; type: functional; conditions: 1.5 h; outline: as §2
Mus musculus [30] = experiment: Antiinflammatory activity against carrageenan-induced paw edema in Swiss albino mouse assessed as swelling thickness at 200 mg/kg, po after 180 mins; type: functional; outline: as §2
Mus musculus [31] = experiment: Gastric-ulcerogenic effect in Swiss albino mouse assessed as lesions at 50 mg/kg, po; type: functional, organism-based; set-up: dose 50 mg/kg; outline: as §6
Mus musculus [32] = experiment: Inhibition of p-benzoquinone-induced writhing in Swiss albino mouse at 50 mg/kg, po relative to control; type: functional; outline: as §5
Mus musculus [33] = experiment: Antiinflammatory activity against carrageenan-induced paw edema in Swiss albino mouse assessed as swelling thickness at 100 mg/kg, po after 180 mins; type: functional; outline: as §2
Mus musculus [34] = experiment: Antiinflammatory activity against carrageenan-induced paw edema in Swiss albino mouse assessed as swelling thickness at 25 mg/kg, po after 360 mins; type: functional; outline: as §2
Mus musculus [35] = experiment: Inhibition of carrageenan-induced paw edema in Swiss albino mouse at 25 mg/kg, po after 90 mins relative to control; type: functional; conditions: 1.5 h; outline: as §2
Mus musculus [36] = experiment: Analgesic activity against p-benzoquinone-induced abdominal constriction in Swiss albino mouse assessed as number of writhings at 100 mg/kg, po; type: functional, Abdomen; outline: as §3
Mus musculus [37] = experiment: Inhibition of p-benzoquinone-induced writhing in Swiss albino mouse at 25 mg/kg, po relative to control; type: functional; outline: as §5
Mus musculus [38] = experiment: Acute toxicity in Swiss albino mouse assessed as lethal effect at 25 mg/kg/day, po after 72 hrs; type: organism-based; set-up: route oral; conditions: in vivo; outline: as §4
Mus musculus [39] = experiment: Antiinflammatory activity against carrageenan-induced paw edema in Swiss albino mouse assessed as swelling thickness at 50 mg/kg, po after 360 mins; type: functional; outline: as §2
Mus musculus [40] = experiment: Inhibition of carrageenan-induced paw edema in Swiss albino mouse at 100 mg/kg, po after 90 mins relative to control; type: functional; conditions: 1.5 h; outline: as §2
Mus musculus [41] = experiment: Antiinflammatory activity against carrageenan-induced paw edema in Swiss albino mouse assessed as swelling thickness at 25 mg/kg, po after 270 mins; type: functional; outline: as §2
Mus musculus [42] = experiment: Antiinflammatory activity against carrageenan-induced paw edema in Swiss albino mouse assessed as swelling thickness at 100 mg/kg, po after 270 mins; type: functional; outline: as §2
Mus musculus [43] = experiment: Inhibition of carrageenan-induced paw edema in Swiss albino mouse at 100 mg/kg, po after 360 mins relative to control; type: functional; conditions: 6 h; outline: as §2
Mus musculus [44] = experiment: Inhibition of carrageenan-induced paw edema in Swiss albino mouse at 50 mg/kg, po after 180 mins relative to control; type: functional; conditions: 3 h; outline: as §2
Mus musculus [45] = experiment: Antiinflammatory activity against carrageenan-induced paw edema in Swiss albino mouse assessed as swelling thickness at 200 mg/kg, po after 360 mins; type: functional; outline: as §2
Mus musculus [46] = experiment: Antiinflammatory activity against carrageenan-induced paw edema in Swiss albino mouse assessed as swelling thickness at 100 mg/kg, po after 360 mins; type: functional; outline: as §2

SMILES: CS(=O)(=O)c1nc(-c2ccccc2Cl)n[nH]1
- inhibition in vivo at 50 mg/kg (Mus musculus [1]): 33.5%
- inhibition in vivo at 50 mg/kg (Mus musculus [2]): 36.8%
- Activity (Mus musculus [3]): 56.9 10^-2mm
- Activity (Mus musculus [4]): 30.4
- inhibition in vivo at 200 mg/kg (Mus musculus [5]): 8.1%
- Activity (Mus musculus [6]): 49.1 10^-2mm
- Activity (Mus musculus [7]): Non-toxic
- inhibition in vivo at 25 mg/kg (Mus musculus [8]): 7.1%
- Activity (Mus musculus [9]): Non-toxic
- inhibition in vivo at 200 mg/kg (Mus musculus [10]): 9.6%
- inhibition in vivo at 25 mg/kg (Mus musculus [11]): 6.8%
- inhibition in vivo at 50 mg/kg (Mus musculus [12]): 26.5%
- inhibition in vivo at 200 mg/kg (Mus musculus [13]): 7.7%
- Activity (Mus musculus [14]): 40.1
- Activity (Mus musculus [15]): 43.1 10^-2mm
- Activity (Mus musculus [16]): 45.3
- inhibition in vivo at 100 mg/kg (Mus musculus [17]): 31.9%
- Activity (Mus musculus [18]): 35 10^-2mm
- Activity (Mus musculus [19]): Non-toxic
- inhibition in vivo at 200 mg/kg (Mus musculus [20]): 11.9%
- inhibition in vivo at 100 mg/kg (Mus musculus [21]): 24.3%
- Activity (Mus musculus [22]): 39.1 10^-2mm
- Activity (Mus musculus [23]): 49.8 10^-2mm
- Activity (Mus musculus [24]): Active
- Activity (Mus musculus [25]): 59.8 10^-2mm
- Activity (Mus musculus [26]): 41.2 10^-2mm
- inhibition in vivo at 100 mg/kg (Mus musculus [27]): 29.8%
- inhibition in vivo at 25 mg/kg (Mus musculus [28]): 4.2%
- inhibition in vivo at 200 mg/kg (Mus musculus [29]): 6.4%
- Activity (Mus musculus [30]): 54.6 10^-2mm
- Activity (Mus musculus [31]): Active
- inhibition in vivo at 50 mg/kg (Mus musculus [32]): 40.9%
- Activity (Mus musculus [33]): 39 10^-2mm
- Activity (Mus musculus [34]): 67.1 10^-2mm
- inhibition in vivo at 25 mg/kg (Mus musculus [35]): 7.7%
- Activity (Mus musculus [36]): 32.2
- inhibition in vivo at 25 mg/kg (Mus musculus [37]): 21.9%
- Activity (Mus musculus [38]): Non-toxic
- Activity (Mus musculus [39]): 45.5 10^-2mm
- inhibition in vivo at 100 mg/kg (Mus musculus [40]): 21.9%
- Activity (Mus musculus [41]): 60.2 10^-2mm
- Activity (Mus musculus [42]): 41.3 10^-2mm
- inhibition in vivo at 100 mg/kg (Mus musculus [43]): 35.3%
- inhibition in vivo at 50 mg/kg (Mus musculus [44]): 30.6%
- Activity (Mus musculus [45]): 65.1 10^-2mm
- Activity (Mus musculus [46]): 44.5 10^-2mm
